Screening results as filed in PubChem.
An excerpt weighted towards active compounds, which were near 2.8% of everything screened.
DENV2 CPE: DENV2-induced cell death inhibition; DENV2-infected cells, cytopathic effect rescue, plate reader; CPE inhibition, % at 9.99 µM; 350,000 compounds, 1.7% hits; AID 651640; in the data active = CPE inhibition above about 20%, passing the limit was not always enough; inconclusive = no clear call, values can overlap the other calls; tested in BHK-21 cells;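 also: 0% = median of neutral control wells and 100% = median of positive control wells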
E-selectin induc: induces E-selectin expression in human endothelial cells | 260,000 compounds, 0.37% hits | P16581 | activation, % at 7.58 µM | HUVEC E-selectin immunofluorescence imaging; normalized: neutral wells 0, TNF-alpha wells 100;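 active = mean E-selectin-positive cell signal at least 10% of the positive control, reached in at least 60% of replicates, without over 20% cell loss; inconclusive = no rule given, readout overlaps actives, possibly toxicity-flagged; inactive = the rest, including those meeting only one limit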
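Test system: HUVEC | Signal: Immunofluorescence imaging | Read-out: Percent E-selectin-positive cells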
SIRT5 inh: inhibitors of human sirtuin-5 desuccinylase | Q9NXA8 | Purified SirT5, succinyl-peptide AMC, trypsin-coupled fluorescence | inhibition, % at 15 µM | 330,000 compounds, 1.1% hits | AID 652115; in the data active = inhibition above about 15%; inconclusive = no clear call, values can overlap the other calls
Target sequence (Q9NXA8 whole entry, looked up): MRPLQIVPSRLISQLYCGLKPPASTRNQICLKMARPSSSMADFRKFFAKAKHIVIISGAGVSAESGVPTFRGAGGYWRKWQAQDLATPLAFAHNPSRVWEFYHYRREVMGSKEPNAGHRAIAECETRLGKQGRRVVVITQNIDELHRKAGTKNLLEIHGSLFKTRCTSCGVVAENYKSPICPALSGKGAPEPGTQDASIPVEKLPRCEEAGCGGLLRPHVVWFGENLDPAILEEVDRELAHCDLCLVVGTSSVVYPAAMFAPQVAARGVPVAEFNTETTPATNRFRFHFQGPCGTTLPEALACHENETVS
Numbers without * were called inactive; ? = inconclusive; . = no result given.

SMILES	DENV2 CPE	E-selectin induc	SIRT5 inh
Cc1ccc(S(=O)(=O)N(C)C[C@@H]2Oc3c(NC(=O)Nc4ccc5c(c4)OCO5)cccc3C(=O)N([C@H](C)CO)C[C@@H]2C)cc1	12.4	0.0	15.1*
C[C@H]1CN([C@@H](C)CO)C(=O)Cc2cc(NS(=O)(=O)c3cccs3)ccc2O[C@H]1CN(C)Cc1ccc2c(c1)OCO2	103.8*	-12.2	2.2
COc1ccc(C)cc1NC(=O)C(OC(=O)CNC(=O)c1cc(C)cc(C)c1)c1ccccc1 (stereo unspecified)	0.8	.	0.7
CCC(=O)OCC(=O)Nc1cc(C)c(C)cc1[N+](=O)[O-]	.	-8.1	-0.7
Cc1cccc(S(=O)(=O)N2CCCCN3[C@@H](CO)[C@@H](c4ccc(-c5ccccc5)cc4)[C@@H]3C2)c1	-3.6	.	11.8
C[C@H]1CN([C@@H](C)CO)C(=O)c2cc(NS(=O)(=O)c3ccc(F)cc3)ccc2O[C@H]1CN(C)Cc1ccccc1	47.1*	0.3	5.8
Cc1noc(C)c1S(=O)(=O)Nc1ccc2c(c1)C(=O)N([C@@H](C)CO)C[C@H](C)[C@@H](CN(C)Cc1ccncc1)OCCCC[C@@H](C)O2	22.0*	2.7	1.1
Cc1ccccc1-c1ccc([C@@H]2[C@H](CO)N3CCCCN(C(=O)Nc4cccc(F)c4)C[C@@H]23)cc1	37.7*	-0.8	-0.3
Cc1ccc(S(=O)(=O)N(C)C[C@@H]2Oc3c(NC(=O)Nc4cccc5ccccc45)cccc3C(=O)N([C@@H](C)CO)C[C@H]2C)cc1	-3.4	0.0	7.4
O=C(O)CC(c1ccccc1)N1C(=O)c2ccccc2C1=O (stereo unspecified)	40.3*	.	-5.8
c1ccc(-c2nc3ccccc3n2C(c2ccccc2)c2nc3ccccc3[nH]2)cc1 (stereo unspecified)	3.1	7.8	-0.9
CN(C)CCCNC(=O)C[C@H]1CC[C@@H]2[C@@H](COc3ccc(NC(=O)c4cccc(F)c4)cc3C(=O)N2C)O1	41.5*	0.4	-0.6
CCC(=O)Nc1ccc2c(c1)C(=O)N(C)C[C@H](OC)[C@@H](C)CN(Cc1ccccc1F)[C@@H](C)CO2	-6.2	0.0	2.9
C[C@@H]1CCCCO[C@H](CN(C)C(=O)c2ccccc2)[C@H](C)CN([C@@H](C)CO)C(=O)c2cc(NS(=O)(=O)c3cn(C)cn3)ccc2O1	0.2	0.4	-0.1
O=C(CCN1CCCCC1)NCC[C@@H]1CC[C@H](NC(=O)C2CCOCC2)[C@H](CO)O1	?	0.5	0.8
CCC(=O)N[C@@H]1C=C[C@@H](CC(=O)NCc2ccccc2F)O[C@H]1CO	2.2	-0.2	-2.3
O=C(NCc1ccc(F)cc1)[C@@H]1[C@@H](CO)[C@@H]2Cn3c(cccc3=O)[C@@H]2N1C(=O)C1CC1	-4.9	0.2	-0.6
C[C@@H]1CN([C@@H](C)CO)C(=O)c2cc(NC(=O)Nc3ccccc3)ccc2O[C@@H](C)CCCCO[C@@H]1CN(C)C(=O)Cc1ccccc1	3.2	.	2.1
CCC(=O)Nc1ccc2c(c1)OC[C@H](C)N(CC1CCCCC1)C[C@H](C)[C@@H](OC)CN(C)C2=O	.	0.2	.
C[C@H]1CN([C@@H](C)CO)C(=O)Cc2cc(NC(=O)Nc3ccccc3)ccc2O[C@@H]1CN(C)S(=O)(=O)c1ccc(F)cc1	-1.4	0.1	0.6
CC(=O)c1c(C)[nH]c(C(=O)NNC(=O)COc2cc(C)cc(C)c2)c1C	32.7*	-0.1	-3.0
C[C@@H]1CCCCO[C@@H](CN(C)Cc2ccccc2)[C@@H](C)CN([C@@H](C)CO)C(=O)c2cc(NS(=O)(=O)c3ccc(F)cc3)ccc2O1	-0.9	.	3.8
CO[C@H]1CN(C)C(=O)c2ccc(NS(=O)(=O)c3ccccc3)cc2OC[C@H](C)N(Cc2ccccn2)C[C@@H]1C	35.6*	-0.1	.
COc1ccc([Si](C)(C)[C@H]2[C@H](CCn3cc(CCO)nn3)O[C@@]3(C(=O)N(C)c4c(Br)cc(C)cc43)[C@@H]2C)cc1	-1.7	.	7.1
O=C(c1ccccc1)N1CC[C@@H]2[C@@H](CO)Nc3ccc(C#Cc4cccc(F)c4)cc3[C@@H]21	23.3*	-0.6	.
SMILES	DENV2 CPE	E-selectin induc	SIRT5 inh
C[C@H]1CN([C@@H](C)CO)C(=O)c2cc(NC(=O)Cc3cn(C)c4ccccc34)ccc2O[C@@H]1CN(C)Cc1ccncc1	?	-5.9	3.1
O=C(NN=C1CCCC1)c1n[nH]c2c1CCCC2	0.2	.	1.9
COc1ccc(S(=O)(=O)Nc2ccc3c(c2)CC(=O)N([C@H](C)CO)C[C@@H](C)[C@@H](CN(C)Cc2ccc4c(c2)OCO4)O3)cc1	0.8	-0.1	3.0
Cc1ccccc1S(=O)(=O)N[C@H]1CC[C@@H](CCn2cc(-c3ccc(F)cc3)nn2)O[C@@H]1CO	4.1	-0.7	-4.7
COc1ccc2c3c(n(C)c2c1)[C@H](CO)N(CC1CC1)CC31CCN(C(=O)CN2CCOCC2)CC1	-7.3	-0.3	10.3
CO[C@H]1CN(C)C(=O)c2cc(NC(=O)c3ccccc3)ccc2OC[C@@H](C)N(C(=O)C2CC2)C[C@H]1C	1.1	0.7	-0.5
CN(C)c1ccc(/C=N/NC(=O)c2ccc3nc[nH]c3c2)cc1	-0.6	0.7	2.2
C[C@@H]1CCCCO[C@@H](CN(C)C(=O)CCC(F)(F)F)[C@@H](C)CN([C@H](C)CO)C(=O)c2cc(NC(=O)c3ccncc3)ccc2O1	-2.6	0.1	.
C[C@H]1CN([C@@H](C)CO)C(=O)c2cccc(NC(=O)Nc3ccc4c(c3)OCO4)c2O[C@H]1CN(C)Cc1ccccc1	5.0	0.9	2.6
COCC(=O)N1CC2(CCN(C(=O)CN3CCOCC3)CC2)c2c([nH]c3cc(OC)ccc23)[C@H]1CO	-11.3	-0.2	.
CS(=O)(=O)N1[C@@H]2c3ccc(C4=CCCC4)c(=O)n3C[C@@H]2[C@@H](CO)[C@@H]1C(=O)NCCc1ccncc1	1.9	-0.2	-2.2
C[C@H]1CN([C@@H](C)CO)S(=O)(=O)c2ccc(-c3cncnc3)cc2O[C@@H]1CN(C)Cc1ccncc1	-3.6	0.1	7.1
C[C@@H]1CN([C@H](C)CO)C(=O)c2cccc(N(C)C)c2O[C@H]1CN(C)C(=O)NC1CCCCC1	-7.0	0.0	-4.2
COc1ccccc1CNC(=O)C[C@H]1CC[C@H]2[C@H](COc3ccc(NC(=O)Nc4ccc(F)c(F)c4)cc3C(=O)N2C)O1	-4.7	0.0	1.0
CCCNC(=O)N1CC2(CN(C(=O)COC)C2)c2c(n(C)c3cc(OC)ccc23)[C@H]1CO	-3.0	0.1	-1.8
C[C@@H]1CN([C@H](C)CO)S(=O)(=O)c2ccc(C#CC3CC3)cc2O[C@@H]1CN(C)C(=O)c1cccc(F)c1	-3.0	-0.2	6.0
CCSC1=C(C#N)C(c2ccc(C)s2)CC(=O)N1 (stereo unspecified)	1.9	.	15.7*
COc1ccc(C2CC(c3cccs3)=NN2C(=O)CN2CCCCC2)cc1 (stereo unspecified)	1.4	.	32.6*
CCCNC(=O)N1CC2(CCN(Cc3cccnc3)CC2)c2c(n(C)c3cc(OC)ccc23)[C@H]1CO	4.2	0.1	7.6
Cc1ccc(COc2ccc(/C=N/O)cc2)cc1	1.7	106.6*	-4.2
C[C@H](CO)N1C[C@H](C)[C@H](CN(C)S(=O)(=O)c2ccc(F)cc2)Oc2ccc(NC(=O)CCC(F)(F)F)cc2CC1=O	9.7	0.7	3.9
C[C@@H]1CCCCO[C@@H](CN(C)Cc2ccccc2)[C@@H](C)CN([C@@H](C)CO)C(=O)c2cc(NS(=O)(=O)c3ccc(Cl)cc3)ccc2O1	2.8	.	17.9*
